Assay results published in ChEMBL document CHEMBL4138251, “Iodine-Promoted Aromatization of p-Menthane-Type Phytocannabinoids” (J Nat Prod, 2018).

Key:
Cannabinoid receptor 1 = Cannabinoid receptor 1 (Homo sapiens, UniProt P21554); assay: Displacement of 3H-CP-55940 from recombinant full length human CB1 receptor expressed in HEK293 cell membranes after 90 mins by topcount scintillation counting analysis
Cannabinoid receptor 2 = Cannabinoid receptor 2 (Homo sapiens, UniProt P34972); assay: Displacement of 3H-CP-55940 from recombinant full length human CB2 receptor expressed in HEK293 cell membranes after 90 mins by topcount scintillation counting analysis
Sequence of Cannabinoid receptor 2 (P34972 whole entry): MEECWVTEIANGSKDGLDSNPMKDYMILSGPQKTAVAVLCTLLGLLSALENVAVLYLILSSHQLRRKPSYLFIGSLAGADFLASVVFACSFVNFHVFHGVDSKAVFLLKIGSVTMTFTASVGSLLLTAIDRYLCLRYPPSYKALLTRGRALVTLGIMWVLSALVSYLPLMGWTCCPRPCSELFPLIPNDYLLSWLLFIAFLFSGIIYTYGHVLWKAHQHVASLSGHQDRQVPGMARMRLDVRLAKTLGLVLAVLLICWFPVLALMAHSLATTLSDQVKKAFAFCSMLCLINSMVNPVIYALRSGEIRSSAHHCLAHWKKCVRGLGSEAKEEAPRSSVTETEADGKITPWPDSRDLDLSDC

[1] = target: Transient receptor potential cation channel subfamily A member 1 (Rattus norvegicus, UniProt Q6RI86); assay: Agonist activity at recombinant rat TRPA1 expressed in HEK293 cells assessed as increase in intracellular calcium level by Fluo4-AM probe based fluorescence assay; assay type: cell-based
Sequence of Transient receptor potential cation channel subfamily A member 1 (Q6RI86 whole entry): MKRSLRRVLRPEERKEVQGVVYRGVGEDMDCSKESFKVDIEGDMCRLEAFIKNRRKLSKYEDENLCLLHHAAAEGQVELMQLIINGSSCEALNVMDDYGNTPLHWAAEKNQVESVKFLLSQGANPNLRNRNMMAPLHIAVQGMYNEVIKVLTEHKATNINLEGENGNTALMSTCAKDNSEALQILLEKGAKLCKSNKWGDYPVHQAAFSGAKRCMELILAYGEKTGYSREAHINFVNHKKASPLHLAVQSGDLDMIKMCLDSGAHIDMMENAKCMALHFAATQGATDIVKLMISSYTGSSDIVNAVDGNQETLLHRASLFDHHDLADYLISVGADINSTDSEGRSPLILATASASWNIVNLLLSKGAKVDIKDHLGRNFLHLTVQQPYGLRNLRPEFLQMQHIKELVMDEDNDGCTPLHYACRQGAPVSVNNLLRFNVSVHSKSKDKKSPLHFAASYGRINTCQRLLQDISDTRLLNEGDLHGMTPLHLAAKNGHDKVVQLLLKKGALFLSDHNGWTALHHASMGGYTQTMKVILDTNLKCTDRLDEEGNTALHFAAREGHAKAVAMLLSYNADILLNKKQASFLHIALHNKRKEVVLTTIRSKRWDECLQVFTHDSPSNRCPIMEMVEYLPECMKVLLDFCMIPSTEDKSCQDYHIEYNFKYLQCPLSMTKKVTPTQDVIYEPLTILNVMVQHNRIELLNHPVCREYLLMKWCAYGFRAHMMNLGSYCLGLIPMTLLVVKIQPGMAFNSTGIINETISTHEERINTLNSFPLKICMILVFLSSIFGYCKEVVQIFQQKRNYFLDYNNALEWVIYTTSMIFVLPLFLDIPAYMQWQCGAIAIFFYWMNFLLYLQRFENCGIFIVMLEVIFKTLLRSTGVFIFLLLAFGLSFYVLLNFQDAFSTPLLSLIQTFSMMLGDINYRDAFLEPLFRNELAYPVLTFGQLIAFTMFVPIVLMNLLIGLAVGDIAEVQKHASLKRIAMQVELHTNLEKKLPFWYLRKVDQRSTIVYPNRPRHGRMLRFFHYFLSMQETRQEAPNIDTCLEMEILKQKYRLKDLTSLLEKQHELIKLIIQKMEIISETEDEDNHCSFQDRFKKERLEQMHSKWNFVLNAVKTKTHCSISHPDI
Procedure, shortened: (§1)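 HEK-293 cells stably expressing the channel, selected with G-418 (600 μg mL−1) and grown in MEM with 10% FBS and 2 mM glutamine at 37 °C, 5% CO2. Cells were loaded 1 h at room temperature in the dark with Fluo-4 AM (4 μM). Cells were washed and suspended in Tyrode's buffer pH 7.4, and fluorescence was read at 25 °C (ex 488/em 516 nm).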

[2] = target: Transient receptor potential cation channel subfamily M member 8 (Rattus norvegicus, UniProt Q8R455); assay: Antagonist activity at recombinant rat TRPM8 expressed in HEK293 cells assessed as inhibition of icilin-induced intracellular calcium level incubated for 5 mins followed by agonist stimulation by Fluo4-AM probe based fluorescence assay; assay type: cell-based
Sequence of Transient receptor potential cation channel subfamily M member 8 (Q8R455 whole entry): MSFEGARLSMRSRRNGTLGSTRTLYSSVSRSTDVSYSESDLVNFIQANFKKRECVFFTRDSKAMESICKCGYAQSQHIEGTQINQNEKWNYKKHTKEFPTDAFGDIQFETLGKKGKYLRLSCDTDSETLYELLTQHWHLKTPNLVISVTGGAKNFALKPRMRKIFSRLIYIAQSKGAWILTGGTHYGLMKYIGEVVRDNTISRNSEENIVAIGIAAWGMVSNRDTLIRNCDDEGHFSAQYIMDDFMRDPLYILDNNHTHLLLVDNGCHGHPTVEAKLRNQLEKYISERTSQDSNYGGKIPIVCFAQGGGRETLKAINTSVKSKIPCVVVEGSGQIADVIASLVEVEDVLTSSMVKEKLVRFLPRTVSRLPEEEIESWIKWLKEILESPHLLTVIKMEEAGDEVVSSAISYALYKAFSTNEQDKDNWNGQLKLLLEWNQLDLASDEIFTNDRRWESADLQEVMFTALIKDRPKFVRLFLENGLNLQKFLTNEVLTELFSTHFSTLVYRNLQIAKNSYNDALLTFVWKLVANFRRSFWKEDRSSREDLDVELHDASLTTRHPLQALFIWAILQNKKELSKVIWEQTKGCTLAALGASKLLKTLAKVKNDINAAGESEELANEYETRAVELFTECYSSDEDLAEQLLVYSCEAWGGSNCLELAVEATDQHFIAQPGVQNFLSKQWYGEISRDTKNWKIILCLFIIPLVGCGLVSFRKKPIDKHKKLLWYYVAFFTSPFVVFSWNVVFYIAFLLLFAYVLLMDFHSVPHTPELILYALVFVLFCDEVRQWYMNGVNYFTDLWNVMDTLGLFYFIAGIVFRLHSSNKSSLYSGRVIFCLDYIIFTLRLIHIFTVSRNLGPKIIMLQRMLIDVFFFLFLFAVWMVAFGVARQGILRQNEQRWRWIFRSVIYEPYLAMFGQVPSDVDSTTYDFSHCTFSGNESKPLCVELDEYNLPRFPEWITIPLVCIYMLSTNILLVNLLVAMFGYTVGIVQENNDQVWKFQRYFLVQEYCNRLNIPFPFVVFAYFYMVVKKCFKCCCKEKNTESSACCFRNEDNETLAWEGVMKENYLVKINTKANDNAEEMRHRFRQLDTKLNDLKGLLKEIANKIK
Procedure, shortened: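 Rat TRPM8 HEK-293 cells were loaded with Fluo-4 AM and suspended in Tyrode's buffer pH 7.4. Compound was added 5 min before icilin (0.25 μM), and [Ca2+]i was read at 22 °C on a Peltier system. IC50 for half-maximal inhibition of the agonist response was taken from sigmoidal fits.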

[3] = target: T1, Transient receptor potential cation channel subfamily V member 2 (Rattus norvegicus, UniProt Q9WUD2); assay: Agonist activity at recombinant rat TRPV2 expressed in HEK293 cells assessed as increase in intracellular calcium level by Fluo4-AM probe based fluorescence assay; assay type: cell-based; procedure, shortened: as §1
T1 sequence (Q9WUD2 whole entry): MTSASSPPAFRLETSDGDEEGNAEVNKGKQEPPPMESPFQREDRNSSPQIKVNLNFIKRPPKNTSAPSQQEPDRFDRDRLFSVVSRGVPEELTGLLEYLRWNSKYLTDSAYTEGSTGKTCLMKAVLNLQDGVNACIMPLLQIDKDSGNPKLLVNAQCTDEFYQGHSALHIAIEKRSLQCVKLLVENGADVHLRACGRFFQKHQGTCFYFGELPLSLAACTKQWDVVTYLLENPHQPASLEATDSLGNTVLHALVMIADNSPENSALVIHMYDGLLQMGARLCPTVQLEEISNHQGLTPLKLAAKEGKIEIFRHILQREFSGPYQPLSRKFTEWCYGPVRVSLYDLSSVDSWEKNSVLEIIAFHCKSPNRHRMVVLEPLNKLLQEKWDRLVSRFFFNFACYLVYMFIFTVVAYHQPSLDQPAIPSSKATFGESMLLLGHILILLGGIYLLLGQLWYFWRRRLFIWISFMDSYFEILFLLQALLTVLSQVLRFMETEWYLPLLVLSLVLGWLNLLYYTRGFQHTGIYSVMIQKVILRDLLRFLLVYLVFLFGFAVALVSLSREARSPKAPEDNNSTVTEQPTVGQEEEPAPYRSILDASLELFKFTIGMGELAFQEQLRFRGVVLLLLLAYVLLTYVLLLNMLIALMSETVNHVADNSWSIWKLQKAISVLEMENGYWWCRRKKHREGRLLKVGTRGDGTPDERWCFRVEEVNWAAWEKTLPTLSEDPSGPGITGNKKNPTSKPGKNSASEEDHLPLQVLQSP

[4] = target: Transient receptor potential cation channel subfamily V member 4 (Rattus norvegicus, UniProt Q9ERZ8); assay: Agonist activity at recombinant rat TRPV4 expressed in HEK293 cells assessed as increase in intracellular calcium level by Fluo4-AM probe based fluorescence assay; assay type: cell-based; procedure, shortened: as §1
Sequence of Transient receptor potential cation channel subfamily V member 4 (Q9ERZ8 whole entry): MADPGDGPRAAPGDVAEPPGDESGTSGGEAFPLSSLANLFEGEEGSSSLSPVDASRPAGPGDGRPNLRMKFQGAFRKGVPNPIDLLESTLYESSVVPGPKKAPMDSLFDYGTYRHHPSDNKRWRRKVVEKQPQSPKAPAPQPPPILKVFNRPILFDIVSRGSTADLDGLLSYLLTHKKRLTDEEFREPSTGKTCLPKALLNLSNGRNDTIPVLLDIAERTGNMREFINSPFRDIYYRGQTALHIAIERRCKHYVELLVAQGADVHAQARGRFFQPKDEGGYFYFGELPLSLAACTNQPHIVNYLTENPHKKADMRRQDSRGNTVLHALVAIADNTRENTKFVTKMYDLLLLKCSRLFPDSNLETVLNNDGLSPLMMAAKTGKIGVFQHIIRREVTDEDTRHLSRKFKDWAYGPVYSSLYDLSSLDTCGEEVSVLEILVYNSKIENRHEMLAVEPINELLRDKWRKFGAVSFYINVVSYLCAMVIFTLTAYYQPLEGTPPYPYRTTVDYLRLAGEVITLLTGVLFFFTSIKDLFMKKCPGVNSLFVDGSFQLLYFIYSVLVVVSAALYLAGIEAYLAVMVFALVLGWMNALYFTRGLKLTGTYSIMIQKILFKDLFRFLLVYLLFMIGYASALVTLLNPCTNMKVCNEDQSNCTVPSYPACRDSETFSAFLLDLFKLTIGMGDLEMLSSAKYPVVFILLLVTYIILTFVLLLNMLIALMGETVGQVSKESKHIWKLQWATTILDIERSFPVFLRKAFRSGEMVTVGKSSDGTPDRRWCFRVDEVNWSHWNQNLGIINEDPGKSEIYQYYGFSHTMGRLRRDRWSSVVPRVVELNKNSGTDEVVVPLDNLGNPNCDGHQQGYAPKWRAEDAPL

[5] = target: T2, Transient receptor potential cation channel, subfamily V, member 3 (Rattus norvegicus, UniProt E9PU00); assay: Agonist activity at recombinant rat TRPV3 expressed in HEK293 cells assessed as increase in intracellular calcium level by Fluo4-AM probe based fluorescence assay; assay type: cell-based; procedure, shortened: as §1
T2 sequence (E9PU00 whole entry): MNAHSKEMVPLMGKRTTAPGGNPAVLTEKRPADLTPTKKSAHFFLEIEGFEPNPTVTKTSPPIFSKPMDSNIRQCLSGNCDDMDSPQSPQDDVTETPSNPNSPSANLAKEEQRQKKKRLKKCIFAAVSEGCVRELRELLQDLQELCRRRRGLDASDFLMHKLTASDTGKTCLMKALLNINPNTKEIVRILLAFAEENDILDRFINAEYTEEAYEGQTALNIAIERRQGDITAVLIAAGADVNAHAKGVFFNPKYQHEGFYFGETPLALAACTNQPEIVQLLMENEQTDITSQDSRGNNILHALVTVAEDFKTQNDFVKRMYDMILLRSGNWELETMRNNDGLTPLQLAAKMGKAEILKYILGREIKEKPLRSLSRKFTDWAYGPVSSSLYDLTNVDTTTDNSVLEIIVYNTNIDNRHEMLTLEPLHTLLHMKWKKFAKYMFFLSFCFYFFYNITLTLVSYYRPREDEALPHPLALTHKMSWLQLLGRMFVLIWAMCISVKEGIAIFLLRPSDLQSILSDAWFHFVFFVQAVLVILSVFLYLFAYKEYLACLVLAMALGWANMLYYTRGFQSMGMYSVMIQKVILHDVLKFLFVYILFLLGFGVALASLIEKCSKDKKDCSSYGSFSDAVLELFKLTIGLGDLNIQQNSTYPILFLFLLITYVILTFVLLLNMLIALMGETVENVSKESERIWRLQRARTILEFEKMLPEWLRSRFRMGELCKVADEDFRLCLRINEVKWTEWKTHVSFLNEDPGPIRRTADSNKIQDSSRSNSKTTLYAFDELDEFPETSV

[6] = target: Transient receptor potential cation channel subfamily V member 1 (Homo sapiens, UniProt Q8NER1); assay: Agonist activity at human TRPV1 expressed in HEK293 cells assessed as increase in intracellular calcium level by Fluo4-AM probe based fluorescence assay; assay type: cell-based; procedure, shortened: as §1
Sequence of Transient receptor potential cation channel subfamily V member 1 (Q8NER1 whole entry): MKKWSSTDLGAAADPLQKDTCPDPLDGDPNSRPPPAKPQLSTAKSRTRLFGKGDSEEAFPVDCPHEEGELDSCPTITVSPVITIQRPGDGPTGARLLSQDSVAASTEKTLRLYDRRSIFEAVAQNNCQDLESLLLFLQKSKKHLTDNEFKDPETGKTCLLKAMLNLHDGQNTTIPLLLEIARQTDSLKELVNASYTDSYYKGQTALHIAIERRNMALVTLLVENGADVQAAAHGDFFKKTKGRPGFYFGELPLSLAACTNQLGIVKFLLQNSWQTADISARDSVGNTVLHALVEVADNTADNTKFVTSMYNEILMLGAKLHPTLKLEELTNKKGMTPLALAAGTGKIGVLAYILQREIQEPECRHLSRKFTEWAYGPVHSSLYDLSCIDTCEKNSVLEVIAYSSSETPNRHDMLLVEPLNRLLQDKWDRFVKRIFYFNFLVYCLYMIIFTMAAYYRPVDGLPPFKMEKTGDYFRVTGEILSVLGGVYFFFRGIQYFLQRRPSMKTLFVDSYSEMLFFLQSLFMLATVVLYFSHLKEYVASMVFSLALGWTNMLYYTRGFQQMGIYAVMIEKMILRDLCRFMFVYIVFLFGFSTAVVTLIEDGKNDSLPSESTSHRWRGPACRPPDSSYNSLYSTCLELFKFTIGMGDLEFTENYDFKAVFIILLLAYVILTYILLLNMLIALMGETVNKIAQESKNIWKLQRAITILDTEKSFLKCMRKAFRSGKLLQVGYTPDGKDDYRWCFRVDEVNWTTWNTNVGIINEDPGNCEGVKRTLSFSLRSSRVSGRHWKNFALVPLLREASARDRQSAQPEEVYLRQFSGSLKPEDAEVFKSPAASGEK

Sequence of Cannabinoid receptor 1 (P21554 whole entry): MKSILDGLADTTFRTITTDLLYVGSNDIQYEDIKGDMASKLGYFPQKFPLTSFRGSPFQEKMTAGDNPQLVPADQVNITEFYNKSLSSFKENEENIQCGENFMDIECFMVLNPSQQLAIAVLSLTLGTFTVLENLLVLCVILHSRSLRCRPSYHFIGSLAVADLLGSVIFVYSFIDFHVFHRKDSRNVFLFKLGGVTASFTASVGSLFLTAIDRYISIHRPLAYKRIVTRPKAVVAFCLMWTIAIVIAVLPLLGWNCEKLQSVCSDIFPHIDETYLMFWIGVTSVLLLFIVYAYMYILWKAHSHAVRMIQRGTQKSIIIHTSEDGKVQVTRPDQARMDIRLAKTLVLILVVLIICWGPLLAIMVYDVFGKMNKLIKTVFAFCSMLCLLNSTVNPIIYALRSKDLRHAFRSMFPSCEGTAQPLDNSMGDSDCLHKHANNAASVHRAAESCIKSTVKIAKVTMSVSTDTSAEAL

SMILES | EC50 (Cannabinoid receptor 1) | EC50 (Cannabinoid receptor 2) | EC50 [1] | IC50 [2] | EC50 [3] | EC50 [4] | EC50 [5] | EC50 [6]
CCCc1cc(O)c2c(c1)OC(C)(C)c1ccc(C)cc1-2 | 0.565 µM | 4.78 µM | 0.2 µM | 0.5 µM | 3.1 µM | 7.3 µM | 3.5 µM | 6.6 µM
CCCCCc1cc(O)c2c(c1)OC(C)(C)c1ccc(C)cc1-2 [CANNABINOL] | 0.075 µM | 0.073 µM | 0.18 µM | 0.21 µM | 19 µM | 16.1 µM | 5.3 µM | 6.2 µM
